Experimental data as given in publication PMC33344 (BMC Chemical Biology, 2001).

Legend:
[1] = target: bullfrog sympathetic ganglia SPR (bfSPR) (Aquarana catesbeiana, UniProt Q98982); assay: Whole cell recording of M-type K+ current; type: cell-based; details: for inhibition of IM: single bullfrog sympathetic neurons
[2] = Fluorophore spectral analysis; type: physicochemical; details: 10 nM in PBS, pH 7.4
Outline: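 Fluorophore-labelled substance P conjugates were analysed in a spectrofluorometer at 10 nM in PBS, pH 7.4, as solvent. Excitation and emission spectra were recorded for each conjugate, and peak wavelengths were read from the curves.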

bullfrog sympathetic ganglia SPR (bfSPR), sequence (Q98982 whole entry): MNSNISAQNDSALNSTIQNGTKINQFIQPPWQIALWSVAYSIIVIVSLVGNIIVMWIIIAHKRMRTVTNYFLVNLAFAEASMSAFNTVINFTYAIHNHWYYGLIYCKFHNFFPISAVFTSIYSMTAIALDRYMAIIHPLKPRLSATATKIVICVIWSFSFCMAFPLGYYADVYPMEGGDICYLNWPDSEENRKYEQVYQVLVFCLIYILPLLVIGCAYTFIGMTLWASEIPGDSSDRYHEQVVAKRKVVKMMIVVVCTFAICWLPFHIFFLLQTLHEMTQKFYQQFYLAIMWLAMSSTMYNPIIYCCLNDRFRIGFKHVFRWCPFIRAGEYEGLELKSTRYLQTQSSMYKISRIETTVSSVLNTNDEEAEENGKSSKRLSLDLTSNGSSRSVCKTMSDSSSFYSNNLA

Molecule	inhibition at 0.1 µM ([1]; read-out: inhibition of IM)	peak excitation [2]	peak of the emission curve [2]	inhibition of IM ([1]; 100 nM, 0.1 µM)	inhibition of IM ([1]; 1 μM)
CSCC[C@H](NC(=O)[C@H](CC(C)C)NC(=O)CNC(=O)[C@H](Cc1ccccc1)NC(=O)[C@H](Cc1ccccc1)NC(=O)[C@H](CCC(N)=O)NC(=O)[C@H](CCC(N)=O)NC(=O)[C@@H]1CCCN1C(=O)[C@H](CCCCN)NC(=O)[C@@H]1CCCN1C(=O)[C@@H](N)CCCN=C(N)N)C(N)=O [SP, reference compound]	~70%	–	–	–	–
Alexa 488-SP: Substance P with Alexa 488 covalently linked at Lys3; Molecular Probes product S-13426	–	490 nm	515 nm	did not inhibit IM	did not inhibit IM
fluorescein-SP: Substance P with fluorescein covalently linked at Lys3; Molecular Probes product S-13424	–	495 nm	520 nm	–	–
